In one series the test system is Saccharomyces cerevisiae. Description: Inhibition of yeast Pma1 at 100 uM preincubated for 30 mins by spectrophotometric method. The essentials: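 Pma1 purified from Saccharomyces cerevisiae plasma membrane, 0.5 µg per reaction. Enzyme preincubated 30 min at room temperature with 100 µM compound. Reaction buffer: 5 mM ATP, 10 mM MgSO4, 50 mM KNO3, 5 mM NaN3, 3.5 mM molybdate, 20 mM MES-KOH pH 5.9. Run 30 min, then stopped with acidic molybdate/ascorbate/SDS. Released phosphate read at 860 nm after arsenite-citrate treatment (Baginski method).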

The subject of the next series is Pseudomonas aeruginosa. Description: Inhibition of LasR-dependent quorum sensing activity in Pseudomonas aeruginosa harboring reporter plasmid lasB-GFP assessed as reduction in GFP expression up to 100 ug/ml measured every 15 mins for 14 hrs by fluorescence assay. The method in brief: (§1)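 P. aeruginosa lasB-gfp and rhlA-gfp reporters, grown 16 h at 37 °C with shaking, then diluted to OD450 0.1 in BT minimal medium (10% A10, 0.5% glucose, 0.5% Casamino Acids). No added signal molecule. Fluorescence at 485/535 nm and growth monitored every 15 min for 14 h at 34 °C. Concentrations up to 100 µg/ml.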

Series [1] has as its target T1, HTH-type quorum-sensing regulator RhlR (Pseudomonas aeruginosa (strain ATCC 15692 / PAO1 / 1C / PRS 101 / LMG12228)) (UniProt P54292).
T1 sequence (whole entry): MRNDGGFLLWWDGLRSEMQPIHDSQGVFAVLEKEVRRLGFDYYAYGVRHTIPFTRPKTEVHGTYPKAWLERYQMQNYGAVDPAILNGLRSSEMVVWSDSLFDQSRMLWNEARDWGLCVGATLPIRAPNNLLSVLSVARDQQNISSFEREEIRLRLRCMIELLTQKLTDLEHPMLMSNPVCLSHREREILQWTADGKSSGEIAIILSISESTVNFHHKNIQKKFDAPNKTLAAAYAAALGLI
Description: Inhibition of RhlR-dependent quorum sensing activity in Pseudomonas aeruginosa harboring reporter plasmid rhlA-gfp assessed as reduction in GFP expression up to 100 ug/ml measured every 15 mins for 14 hrs by fluorescence assay. The method in brief: as §1

In series [2] the test system is Escherichia coli. Description: Growth inhibition of Escherichia coli at 0.39 to 100 ug/ml. The essentials:
(§2)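 luxI-gfp E. coli reporter grown 16 h at 37 °C, shaking 180 rpm, then diluted to OD450 0.1 in BT minimal medium with 10% A10, 0.5% glucose and 0.5% Casamino Acids. 3-oxo-C6-HSL added at 10 nM final. Compounds run in triplicate as 2-fold dilutions from 100 μg/ml. GFP (ex 485/em 535) and OD450 read every 15 min for 14 h at 34 °C. IC50 taken from GFP curves.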

The test system of series [3] is Escherichia coli. Description: Inhibition of LuxR-dependent quorum sensing activity in Escherichia coli harboring reporter plasmid LuxI-GFP assessed as reduction in 3-oxo-C6-HSL-induced GFP expression up to 100 ug/ml measured every 15 mins for 14 hrs by fluorescence assay. The essentials: as §2
Series [4] can be described thus: Inhibition of LuxR-dependent quorum sensing activity in Escherichia coli harboring reporter plasmid LuxI-GFP assessed as reduction in 3-oxo-C6-HSL-induced GFP expression measured every 15 mins for 14 hrs by fluorescence assay. The method in brief: as §2

≈ marks a conversion by molar mass, not a printed value. Calls of active or inactive are those of the source. The rule behind the calls is not given here.

In the case of `COc1cccc(-c2ccc(C(=O)O)nc2)n1`, the inhibition entry (with Saccharomyces cerevisiae; in the series on Pseudomonas aeruginosa; in series [1]) was “inactive” in each case.

For `CCCOc1ccc(C(=O)O)nc1`, the “growth inhibition (GI)” value in the series on Escherichia coli [2] was “Toxic”. The inhibition entry (in the series with Saccharomyces cerevisiae; in the series with Pseudomonas aeruginosa; in series [1]) was “inactive” in each case. Further, in the series on Escherichia coli [3], the inhibition entry is “Active”.

Regarding `O=C(O)COc1ccc(C(=O)O)nc1`, the inhibition entry (in the series with Saccharomyces cerevisiae; in the series with Escherichia coli [3]; in the series with Pseudomonas aeruginosa; in series [1]) was “inactive” throughout.

For `CCOC(=O)c1ccc(Br)cn1`, the inhibition result (in the series with Saccharomyces cerevisiae; with Pseudomonas aeruginosa; in series [1]) was “inactive” throughout.

Turning to `O=C(O)c1ccc(-c2ccccc2)cn1`, the inhibition entry (in the series on Saccharomyces cerevisiae; with Pseudomonas aeruginosa; in series [1]) was “inactive” each time.

`C=CCSS/C=C\C[S+]([O-])CC=C` (stereo not drawn) [(Z)-Ajoene]: in series [4], the IC50 (as a rule, the concentration needed to halve the response being measured) was found to be 4 µg/mL (≈ 17.1 µM).

On to `COC(=O)c1ccc(OCC2CC2)cn1`, for which the “growth inhibition (GI)” value in the series with Escherichia coli [2] is given as “Non-Toxic”. Also, the inhibition result (with Saccharomyces cerevisiae; in the series with Pseudomonas aeruginosa; in series [1]) was “inactive” in each case. In addition, the IC50 in series [4] was found to be 14 µg/mL (≈ 67.6 µM).

Consider `O=C(O)c1ccc(-c2nccs2)cn1`, for which the “growth inhibition (GI)” value in the series on Escherichia coli [2] was “Non-Toxic”. Also, the inhibition result (with Saccharomyces cerevisiae; in the series on Escherichia coli [3]; in the series with Pseudomonas aeruginosa; in series [1]) was “inactive” in each case.

For `O=C(O)c1ccc(-c2cccc3ccccc23)cn1`, the inhibition result (in the series on Saccharomyces cerevisiae; in the series on Pseudomonas aeruginosa; in series [1]) was “inactive” in each case.

With `COC(=O)c1ccc(-c2ccco2)cn1`, the inhibition result (in the series on Saccharomyces cerevisiae; in the series with Pseudomonas aeruginosa; in series [1]) was “inactive” in each case.

For `O=C(O)c1ccc(Br)cn1`, the inhibition result (in the series on Saccharomyces cerevisiae; in the series with Pseudomonas aeruginosa; in series [1]) was “inactive” each time.

Regarding `COC(=O)c1ccc(-c2nccs2)cn1`, the inhibition result (with Saccharomyces cerevisiae; in the series on Pseudomonas aeruginosa; in series [1]) was “inactive” in each case.

On to `O=C(O)c1ccc(-c2ccco2)cn1`, for which the “growth inhibition (GI)” value with Escherichia coli [2] is “Toxic”. For the same compound, the inhibition entry (in the series with Saccharomyces cerevisiae; with Pseudomonas aeruginosa; in series [1]) was “inactive” each time. Further, the inhibition entry in the series with Escherichia coli [3] was “Active”.

`CCCOc1ccc(C(=O)OC)nc1`: the “growth inhibition (GI)” value with Escherichia coli [2] was “Non-Toxic”. The inhibition entry (in the series on Saccharomyces cerevisiae; in the series on Pseudomonas aeruginosa; in series [1]) was “inactive” each time.

For `Cn1cc2ccc(-c3ccc(C(=O)O)nc3)cc2n1`, the inhibition result (in the series with Saccharomyces cerevisiae; in the series on Pseudomonas aeruginosa; in series [1]) was “inactive” in each case.

Consider `COC(=O)c1ccc(-c2ccc(C)s2)cn1`, for which the inhibition entry (with Saccharomyces cerevisiae; in the series on Pseudomonas aeruginosa; in series [1]) was “inactive” in each case.

Regarding `COC(=O)c1ccc(-c2ccnc3cc(OC)ccc23)cn1`, the inhibition result (in the series on Saccharomyces cerevisiae; with Pseudomonas aeruginosa; in series [1]) was “inactive” throughout.

For `O=C(O)c1ccc(OCC2CC2)cn1`, the “growth inhibition (GI)” value with Escherichia coli [2] is given as “Toxic”. In addition, the inhibition entry (with Saccharomyces cerevisiae; with Pseudomonas aeruginosa; in series [1]) was “inactive” in each case. For the same compound, in the series on Escherichia coli [3], the inhibition result is “Active”.

As to `COc1ccc2nccc(-c3ccc(C(=O)O)nc3)c2c1`, in the series with Escherichia coli [2], the “growth inhibition (GI)” value is “Non-Toxic”. Moreover, the inhibition entry (in the series on Saccharomyces cerevisiae; with Escherichia coli [3]; in the series on Pseudomonas aeruginosa; in series [1]) was “inactive” in each case.

For `COC(=O)c1ccc(-c2ccnc3ccccc23)cn1`, the “growth inhibition (GI)” value in the series with Escherichia coli [2] is “Non-Toxic”. Further, the inhibition result (in the series on Saccharomyces cerevisiae; in the series with Escherichia coli [3]; with Pseudomonas aeruginosa; in series [1]) was “inactive” each time.

Regarding `CCOC(=O)c1ccc(CSCC)cn1`, the inhibition result (with Saccharomyces cerevisiae; in the series on Pseudomonas aeruginosa; in series [1]) was “inactive” throughout.

On to `CCOC(=O)c1ccc(-c2ccc(C)cc2)cn1`, for which the inhibition result (with Saccharomyces cerevisiae; in the series with Pseudomonas aeruginosa; in series [1]) was “inactive” in each case.

Regarding `COC(=O)c1ccc(-c2ccc3cn(C)nc3c2)cn1`, the inhibition entry (in the series with Saccharomyces cerevisiae; with Pseudomonas aeruginosa; in series [1]) was “inactive” throughout.

For `CCCNC(=O)c1ccc(NCCC)cn1`, the inhibition result (in the series with Saccharomyces cerevisiae; in the series with Pseudomonas aeruginosa; in series [1]) was “inactive” in each case.

`COC(=O)c1ccc(-c2ccnc3ccc(OC)cc23)cn1`: the inhibition result (in the series with Saccharomyces cerevisiae; in the series on Pseudomonas aeruginosa; in series [1]) was “inactive” throughout.

On to `Cc1ccc(-c2ccc(C(=O)O)nc2)cc1`, for which the inhibition result (in the series on Saccharomyces cerevisiae; in the series with Pseudomonas aeruginosa; in series [1]) was “inactive” in each case.

As for `CCOC(=O)c1ccc(-c2cccc3ccccc23)cn1`, the inhibition result (in the series with Saccharomyces cerevisiae; in the series on Pseudomonas aeruginosa; in series [1]) was “inactive” throughout.

For the compound `O=C(O)c1ccc(-c2ccnc3ccccc23)cn1`, the inhibition entry (with Saccharomyces cerevisiae; with Pseudomonas aeruginosa; in series [1]) was “inactive” in each case.

As for `COC(=O)c1ccc(-c2cc(C)nc3ccccc23)cn1`, the inhibition entry (in the series with Saccharomyces cerevisiae; in the series with Pseudomonas aeruginosa; in series [1]) was “inactive” in each case.

Consider `Cc1cc(-c2ccc(C(=O)O)nc2)c2ccccc2n1`, for which the “growth inhibition (GI)” value with Escherichia coli [2] is on record as “Non-Toxic”. Further, the inhibition entry (in the series on Saccharomyces cerevisiae; with Escherichia coli [3]; in the series with Pseudomonas aeruginosa; in series [1]) was “inactive” each time.

As for `Cc1ccc(-c2ccc(C(=O)O)nc2)s1`, the inhibition entry (in the series with Saccharomyces cerevisiae; in the series with Pseudomonas aeruginosa; in series [1]) was “inactive” throughout.

For the compound `COc1ccc2c(-c3ccc(C(=O)O)nc3)ccnc2c1`, the inhibition result (in the series with Saccharomyces cerevisiae; in the series on Pseudomonas aeruginosa; in series [1]) was “inactive” each time.

`O=C(COc1ccc(C(=O)O)nc1)Nc1ccccc1`: the “growth inhibition (GI)” value with Escherichia coli [2] was “Non-Toxic”. Further, the inhibition result (in the series with Saccharomyces cerevisiae; with Escherichia coli [3]; in the series on Pseudomonas aeruginosa; in series [1]) was “inactive” in each case.

As for `O=C(O)c1ccc(Cc2ccccc2)cn1`, the inhibition entry (in the series with Saccharomyces cerevisiae; with Pseudomonas aeruginosa; in series [1]) was “inactive” in each case.

On to `COC(=O)c1ccc(Cc2ccccc2)cn1`, for which the inhibition entry (in the series with Saccharomyces cerevisiae; in the series with Pseudomonas aeruginosa; in series [1]) was “inactive” throughout.

The values are drawn from ChEMBL document CHEMBL4002598, “Fusaric acid and analogues as Gram-negative bacterial quorum sensing inhibitors” (Eur J Med Chem, 2017).
